Experimental data gathered from unrelated publications.
Protocols differ between the studies behind these lines. Values after ≈ are worked out from the molar mass of the structure shown.

SMILES	organism	assay	system	setting	measurement	result
COc1ccccc1-c1nc(N2CCC(c3ccccn3)C2)c2ccccc2n1 (centres unmarked)	Trypanosoma cruzi	parasite growth, imaging	U2OS	intracellular, amastigote	IC50	0.91 µM
CCOC(=O)c1c(NC(=O)c2ccccc2)sc2c1CCN(CC)C2	Mycobacterium tuberculosis	microbial growth, resazurin	H37RV		MIC	279 µM (≈ 100 µg/mL)
O=C(N[C@@H](Cc1ccccc1)C(=O)c1cc(-c2ccccc2)no1)[C@H](Cc1ccccc1)NC(=O)N1CCOCC1 (mixture of isomers)	Trypanosoma cruzi	parasite growth	TULAHUEN	intracellular, amastigote	IC50	28 µM
c1ccc(-c2nc(N3CCC(c4ccccn4)C3)c3ccccc3n2)nc1 (centres unmarked)	Trypanosoma cruzi	parasite growth, imaging	U2OS	intracellular, amastigote	IC50	1.2 µM
CCN1CCc2c(sc(N)c2C(=O)O)C1	Mycobacterium tuberculosis	microbial growth, resazurin	H37RV		MIC	> 400 µM
O=C1NN=C(N=Cc2ccccc2O)C1=NNn1c(-c2ccccc2)nc2ccccc2c1=O	Monascus purpureus	microbial growth, broth dilution			MIC	111 µM (≈ 50 µg/mL)
c1ccc(CNc2nc(-c3ccccn3)nc3ccccc23)cc1	Trypanosoma cruzi	parasite growth, imaging	U2OS	intracellular, amastigote	IC50	1.4 µM
CCOC(=O)c1cc(-c2ccccc2)sc1NC(=O)c1cc(C(F)(F)F)cc(C(F)(F)F)c1	Mycobacterium tuberculosis	microbial growth, resazurin	H37RV		MIC	> 200 µM
Nc1nc(O)c2ncn(COC(CO)CO)c2n1	Human betaherpesvirus 5	cytopathic effect	AD169		IC50	0.9 µM
CC1=NN(CNC(=O)c2ccccn2)C(=O)C1=NNn1c(-c2ccccc2)nc2ccccc2c1=O	Monascus purpureus	microbial growth, broth dilution			MIC	104 µM (≈ 50 µg/mL)
COc1ccccc1CNC(=O)c1cc(-c2ccccc2)sc1N	Mycobacterium tuberculosis	microbial growth, resazurin	H37RV		MIC	> 200 µM
[H]/N=C(/N)N[C@H]1[C@H](O)[C@@H](O)[C@H](O[C@@H]2O[C@@H](C)[C@](O)(C=O)[C@H]2O[C@@H]2O[C@@H](CO)[C@H](O)[C@@H](O)[C@@H]2NC)[C@@H](N/C(N)=N\[H])[C@@H]1O	Mycobacterium tuberculosis	microbial growth, disc diffusion	ATCC25177	10 µg/disc, 12 days	inhibition zone	40 mm
O=C(O)c1cn(C2CC2)c2cc(N3CCNCC3)c(F)cc2c1=O	Monascus purpureus	microbial growth, broth dilution			MIC	6.25 µM (≈ 2.07 µg/mL)
CCOC(=O)c1c(NC(=O)c2cc(C(F)(F)F)cc(C(F)(F)F)c2)sc2c1CCN(C(=O)OC(C)(C)C)C2	Mycobacterium tuberculosis	microbial growth, resazurin	H37RV	7 days	MIC	> 100 µM
c1ccc2c(N3CCCCC3)nc(-n3cccn3)nc2c1	Trypanosoma cruzi	parasite growth, imaging	U2OS	intracellular, amastigote	IC50	8.96 µM
Cc1ccc2nc(-c3ccc(F)c(F)c3)c(CN3CCN(C4CCCCC4)CC3)n2c1	Trypanosoma cruzi	parasite growth	TULAHUEN	6 days, intracellular, amastigote	EC90	> 5 µM
O=C1NN=C(N=Cc2ccc(O)c(O)c2)C1=NNn1c(-c2ccccc2)nc2ccccc2c1=O	Monascus purpureus	microbial growth, broth dilution			MIC	53.5 µM (≈ 25 µg/mL)
c1ccc2c(N3CCCCC3)nc(-c3ccncn3)nc2c1	Trypanosoma cruzi	parasite growth, imaging	U2OS	intracellular, amastigote	IC50	32.4 µM
CCOC(=O)c1c(NC(=O)c2c(F)c(F)c(F)c(F)c2F)sc2c1CCN(CC)C2	Mycobacterium tuberculosis	microbial killing	H37RV	21 days	MBC	< 5 µM
N#Cc1cccc(-c2nc(N3CCC(c4ccccn4)C3)c3ccccc3n2)c1 (centres unmarked)	Trypanosoma cruzi	parasite growth, imaging	U2OS	intracellular, amastigote	IC50	6.92 µM
Cc1cc2nccc(-c3cccnc3)c2c(C)c1-c1ccc(CN2CCOCC2)cc1	Mycobacterium tuberculosis	microbial growth	H37RV		MIC90	5 µM (≈ 2.05 µg/mL)
COc1ccc(Nc2nc(-c3cccs3)nc3ccccc23)cc1	Trypanosoma cruzi	parasite growth, imaging	U2OS	intracellular, amastigote	IC50	5.87 µM
COc1ccccc1CNC(=O)c1c(N)sc2c1CCCC2	Mycobacterium tuberculosis	microbial growth, resazurin	H37RV		MIC	316 µM (≈ 100 µg/mL)
